We go through two compounds from ChEMBL document CHEMBL1817556, “Substituted lactam and cyclic azahemiacetals modulate Pseudomonas aeruginosa quorum sensing” (Bioorg Med Chem, 2011).

As usually defined, the IC50 is the concentration at which inhibition is half-maximal. The low end stands for greater potency, the high end for weaker potency.

Experiment [1] concerns the target T1, Transcriptional activator protein LasR (Pseudomonas aeruginosa (strain ATCC 15692 / PAO1 / 1C / PRS 101 / LMG12228), UniProt P25084).
T1 sequence (P25084 whole entry): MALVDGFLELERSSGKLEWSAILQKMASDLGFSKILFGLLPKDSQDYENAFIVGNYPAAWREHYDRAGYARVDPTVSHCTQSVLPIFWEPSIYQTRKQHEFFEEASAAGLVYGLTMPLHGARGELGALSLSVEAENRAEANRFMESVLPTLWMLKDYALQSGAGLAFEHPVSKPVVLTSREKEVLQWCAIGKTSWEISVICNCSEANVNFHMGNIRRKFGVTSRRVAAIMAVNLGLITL
Kind of experiment: Inhibition of Pseudomonas aeruginosa LasR.

Experiment [2] concerns the target 3-(3-hydroxydecanoyloxy)decanoate synthase (Pseudomonas aeruginosa (strain ATCC 15692 / PAO1 / 1C / PRS 101 / LMG12228)) (UniProt Q51559). Description: Modulation of Pseudomonas aeruginosa lacZ-fused rhlA expressed in Escherichia coli DH5alpha co-expressing Ptac-rhlR assessed as C4-AHL-induced effect at 0.58 mM after 4 hrs by beta-galactosidase assay relative to control. In outline: (§1)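 E. coli DH5α carrying pECP61.5 (Ptac-rhlR, PrhlA-lacZ), grown overnight in LB with ampicillin 100 μg/ml and diluted to OD600 0.150. At OD600 1.0, 1 mM IPTG, 2 μM C4-HSL and compound or DMSO were added. Cultures were shaken 4 h at 37 °C, then β-galactosidase was read in Miller units. Activity is % of solvent sample, from triplicates per biological replicate, with at least two repeats.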

Experiment [3] has as its target T2, Acyl-homoserine-lactone synthase (Pseudomonas aeruginosa (strain ATCC 15692 / PAO1 / 1C / PRS 101 / LMG12228)) (UniProt P33883).
T2 sequence (whole entry): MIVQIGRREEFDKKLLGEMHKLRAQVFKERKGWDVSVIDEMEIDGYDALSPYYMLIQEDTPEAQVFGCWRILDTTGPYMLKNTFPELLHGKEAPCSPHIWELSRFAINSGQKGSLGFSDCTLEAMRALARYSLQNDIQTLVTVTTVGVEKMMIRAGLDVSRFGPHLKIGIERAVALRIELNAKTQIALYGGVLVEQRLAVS
Kind of experiment: Modulation of Pseudomonas aeruginosa lacZ-fused lasI expressed in Escherichia coli DH5alpha co-expressing pBAD-lasR assessed as 3-oxo-C12-AHL-induced effect at 0.29 mM after 3 hrs by beta-galactosidase assay relative to control. The method, boiled down:
(§2)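 E. coli DH5α carrying pSC11 (PlasI-lacZ translational fusion) and pJN105L (PBAD-lasR) was grown overnight in LB with ampicillin (100 μg/ml) and gentamicin (15 μg/ml), then diluted to OD600 0.150. Arabinose (0.2% w/v), 3-oxo-C12-AHL (2 μM) and test compound or DMSO were added. Cultures were shaken 3 h at 37 °C. β-Galactosidase activity was read in Miller units and expressed as % of the solvent sample. Triplicates per biological replicate, repeated at least twice; paired two-tailed t-test.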

In experiment [4] the target is 3-(3-hydroxydecanoyloxy)decanoate synthase (Pseudomonas aeruginosa (strain ATCC 15692 / PAO1 / 1C / PRS 101 / LMG12228)) (UniProt Q51559). Description: Modulation of Pseudomonas aeruginosa lacZ-fused rhlA expressed in Escherichia coli DH5alpha co-expressing Ptac-rhlR assessed as C4-AHL-induced effect at 0.87 mM after 4 hrs by beta-galactosidase assay relative to control. The method, boiled down:
as §1

Experiment [5] addresses T2, Acyl-homoserine-lactone synthase (Pseudomonas aeruginosa (strain ATCC 15692 / PAO1 / 1C / PRS 101 / LMG12228)). Description: Modulation of Pseudomonas aeruginosa lacZ-fused lasI expressed in Escherichia coli DH5alpha co-expressing pBAD-lasR assessed as 3-oxo-C12-AHL-induced effect at 0.87 mM after 3 hrs by beta-galactosidase assay relative to control. The method, boiled down:
as §2

In experiment [6] the target is 3-(3-hydroxydecanoyloxy)decanoate synthase (Pseudomonas aeruginosa (strain ATCC 15692 / PAO1 / 1C / PRS 101 / LMG12228)) (UniProt Q51559). Kind of experiment: Modulation of Pseudomonas aeruginosa lacZ-fused rhlA expressed in Escherichia coli DH5alpha co-expressing Ptac-rhlR assessed as C4-AHL-induced effect at 1.16 mM after 4 hrs by beta-galactosidase assay relative to control. The method, boiled down: as §1

In experiment [7] the target is T2, Acyl-homoserine-lactone synthase (Pseudomonas aeruginosa (strain ATCC 15692 / PAO1 / 1C / PRS 101 / LMG12228)). Kind of experiment: Modulation of Pseudomonas aeruginosa lacZ-fused lasI expressed in Escherichia coli DH5alpha co-expressing pBAD-lasR assessed as 3-oxo-C12-AHL-induced effect at 1.16 mM after 3 hrs by beta-galactosidase assay relative to control. In outline:
as §2

Experiment [8] addresses 3-(3-hydroxydecanoyloxy)decanoate synthase (Pseudomonas aeruginosa (strain ATCC 15692 / PAO1 / 1C / PRS 101 / LMG12228)) (UniProt Q51559). Kind of experiment: Modulation of Pseudomonas aeruginosa lacZ-fused rhlA expressed in Escherichia coli DH5alpha co-expressing Ptac-rhlR assessed as C4-AHL-induced effect at 0.29 mM after 4 hrs by beta-galactosidase assay relative to control. The method, boiled down:
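rhl reporter: E. coli DH5α carrying pECP61.5 (Ptac-rhlR, PrhlA-lacZ) was grown overnight in LB with ampicillin (100 μg/ml) only, then diluted to OD600 0.150. It was induced with 1 mM IPTG, and 2 μM C4-HSL plus compound or DMSO were added at OD600 1.0. Cultures were shaken 4 h at 37 °C. β-Galactosidase activity was read in Miller units as % of the solvent sample. Triplicates per biological replicate, at least two repeats; paired two-tailed t-test.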

For experiment [9], the target named is T2, Acyl-homoserine-lactone synthase (Pseudomonas aeruginosa (strain ATCC 15692 / PAO1 / 1C / PRS 101 / LMG12228)). Kind of experiment: Modulation of Pseudomonas aeruginosa lacZ-fused lasI expressed in Escherichia coli DH5alpha co-expressing pBAD-lasR assessed as 3-oxo-C12-AHL-induced effect at 0.58 mM after 3 hrs by beta-galactosidase assay relative to control. In outline: as §2

`O=C(Cc1cccc([N+](=O)[O-])c1)N[C@H]1CCOC1=O` displayed an IC50 in [1] of 610 nM.
For the compound `CCCSC[C@@H]1CCC(=O)N1`, the Activity in experiment [2] amounted to 118%; in [3] it was 90%; in [4], 104%; in experiment [5], 51%; in experiment [6], 108%; in experiment [7] it was 43%. In addition, the Activity in experiment [8] was found to be 104%; in experiment [9] it was 72%.
